Assay [1] has as its target T1, 5-hydroxytryptamine receptor 1A (Rattus norvegicus, UniProt P19327).
T1 sequence (P19327 whole entry): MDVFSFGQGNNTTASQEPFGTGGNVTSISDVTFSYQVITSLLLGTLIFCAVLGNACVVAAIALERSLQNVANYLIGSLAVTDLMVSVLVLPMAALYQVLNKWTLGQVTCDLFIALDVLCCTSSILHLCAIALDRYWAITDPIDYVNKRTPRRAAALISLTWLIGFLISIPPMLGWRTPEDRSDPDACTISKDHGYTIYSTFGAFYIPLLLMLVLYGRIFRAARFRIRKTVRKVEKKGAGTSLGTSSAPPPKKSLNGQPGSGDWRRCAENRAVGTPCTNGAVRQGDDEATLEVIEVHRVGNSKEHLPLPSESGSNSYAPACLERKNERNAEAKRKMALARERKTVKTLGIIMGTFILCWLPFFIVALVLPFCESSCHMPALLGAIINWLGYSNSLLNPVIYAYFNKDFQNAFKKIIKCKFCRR
Nature of the assay: Displacement of […] membrane 5-hydroxytryptamine 1A receptor. The method in brief:
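Radioligand displacement on rat brain membranes, run by an external laboratory. [3H]prazosin and [3H]ketanserin were used with cortex, and [3H]-8-OH-DPAT with hippocampus.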
(In general: Loss of bound radioactivity is the signal in a displacement assay; it reports binding, not function.)

Assay [2] concerns the target D(2) dopamine receptor (Rattus norvegicus, UniProt P61169). Nature of the assay: Displacement of [3H]- raclopride from rat striatum Dopamine receptor D2.
Assay [3] addresses Histamine H1 receptor (Rattus norvegicus, UniProt P31390). Nature of the assay: Displacement of [3H]- pyrilamine from rat brain membrane Histamine H1 receptor.
For assay [4], the target named is T2, Muscarinic acetylcholine receptor M1 (Rattus norvegicus, UniProt P08482).
T2 sequence (P08482 whole entry): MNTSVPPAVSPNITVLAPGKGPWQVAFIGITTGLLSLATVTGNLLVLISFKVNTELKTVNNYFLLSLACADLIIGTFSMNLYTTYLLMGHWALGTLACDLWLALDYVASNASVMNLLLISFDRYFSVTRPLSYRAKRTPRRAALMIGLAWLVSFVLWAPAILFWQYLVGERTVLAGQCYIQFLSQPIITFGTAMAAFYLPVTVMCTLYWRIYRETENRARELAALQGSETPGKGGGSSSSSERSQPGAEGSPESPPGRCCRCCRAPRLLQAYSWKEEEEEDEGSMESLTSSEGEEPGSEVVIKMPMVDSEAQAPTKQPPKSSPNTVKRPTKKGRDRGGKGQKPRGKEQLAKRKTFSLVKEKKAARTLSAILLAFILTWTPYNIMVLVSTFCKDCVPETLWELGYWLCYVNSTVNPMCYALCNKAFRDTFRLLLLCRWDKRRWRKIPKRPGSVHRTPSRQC
Nature of the assay: In vitro binding affinity towards Muscarinic acetylcholine receptor M1 by displacing [3H]- telenzepine from rat brain membrane.

Assay [5] has as its target T3, Sigma non-opioid intracellular receptor 1 (Homo sapiens, UniProt Q99720). Nature of the assay: Binding affinity ratio between Sigma opioid receptor type 1 and Sigma opioid receptor type 2. The method in brief:
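Selectivity ratio of σ1 to σ2 affinity, determined only for compounds with high affinity at sigma sites. σ1 affinity was measured with (+)-pentazocine and σ2 affinity with DTG as radioligands.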

The species entered for assay [6] is Rattus norvegicus. Nature of the assay: In vitro binding affinity ratio between Sigma opioid receptor and 5-hydroxytryptamine 1A receptor.
For assay [7], the target named is T3, Sigma non-opioid intracellular receptor 1. Nature of the assay: In vitro binding affinity towards Sigma opioid receptor type 1 by using [3H]- (+)-pentazocine as radioligand.
Assay [8] shares this target. Nature of the assay: In vitro binding affinity for Sigma opioid receptor by displacement of [3H]DTG.
A short description of assay [9]: Binding affinity ratio towards sigma receptor compared to the 5-hydroxytryptamine 1A receptor.
Assay [10] concerns the target Sigma 2 receptor. Nature of the assay: In vitro binding affinity towards Sigma opioid receptor type 2 by using [3H]- DTG in the presence of 1 uM (+)- pentazocine.
Assay [11] addresses T2, Muscarinic acetylcholine receptor M1. Nature of the assay: In vitro binding affinity towards Muscarinic acetylcholine receptor M1 by displacing [3H]- telenzepine from rat brain membrane.

T3 sequence (Q99720 whole entry): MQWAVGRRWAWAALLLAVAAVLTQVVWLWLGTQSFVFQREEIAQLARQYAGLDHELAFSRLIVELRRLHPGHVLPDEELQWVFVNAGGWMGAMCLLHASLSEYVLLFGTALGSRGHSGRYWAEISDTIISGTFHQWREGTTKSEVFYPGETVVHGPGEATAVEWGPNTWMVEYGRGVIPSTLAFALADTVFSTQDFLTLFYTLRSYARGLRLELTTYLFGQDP
Chain of Histamine H1 receptor (P31390 whole entry): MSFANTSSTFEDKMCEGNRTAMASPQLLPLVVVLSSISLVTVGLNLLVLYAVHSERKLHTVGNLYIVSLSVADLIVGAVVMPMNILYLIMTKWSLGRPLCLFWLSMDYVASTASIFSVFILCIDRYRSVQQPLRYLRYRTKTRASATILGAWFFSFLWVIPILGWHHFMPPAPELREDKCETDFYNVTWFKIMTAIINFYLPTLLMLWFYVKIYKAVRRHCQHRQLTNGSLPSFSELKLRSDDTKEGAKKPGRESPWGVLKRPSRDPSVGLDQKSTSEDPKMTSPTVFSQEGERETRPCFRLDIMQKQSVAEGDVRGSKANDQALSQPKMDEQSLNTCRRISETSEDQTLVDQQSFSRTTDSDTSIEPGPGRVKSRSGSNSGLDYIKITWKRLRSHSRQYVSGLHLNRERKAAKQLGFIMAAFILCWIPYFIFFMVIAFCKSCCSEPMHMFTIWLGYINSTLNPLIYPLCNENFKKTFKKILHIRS
Chain of D(2) dopamine receptor (P61169 whole entry): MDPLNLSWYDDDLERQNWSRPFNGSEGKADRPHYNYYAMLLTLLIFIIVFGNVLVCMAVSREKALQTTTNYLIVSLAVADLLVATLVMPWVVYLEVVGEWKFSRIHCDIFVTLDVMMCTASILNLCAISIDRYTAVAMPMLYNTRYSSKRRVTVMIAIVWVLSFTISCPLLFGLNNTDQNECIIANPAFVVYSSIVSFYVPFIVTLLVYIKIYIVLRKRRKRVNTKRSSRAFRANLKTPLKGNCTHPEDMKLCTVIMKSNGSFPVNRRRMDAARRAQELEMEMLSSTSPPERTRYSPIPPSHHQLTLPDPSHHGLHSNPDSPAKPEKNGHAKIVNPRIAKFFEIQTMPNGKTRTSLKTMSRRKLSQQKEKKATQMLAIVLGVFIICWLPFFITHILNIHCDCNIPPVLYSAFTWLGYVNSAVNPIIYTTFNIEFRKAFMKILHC

Turning to `Cn1c(=O)sc2cc(CCN3CCC(c4ccccc4)CC3)ccc21`, the Ki – broadly, a dissociation constant, usually derived from enzyme kinetics or from competition with a known ligand – came to 4 nM in [1]; 1000 nM in [2]; 20 nM in assay [3]; 1000 nM in [4]; 20 nM in assay [7]; 2 nM in [8]. Moreover, the Ratio in assay [5] came to 10; in [6] it was 0.5.
On to `Cn1c(=O)sc2cc(CCCCN3CCN(Cc4ccc(Cl)c(Cl)c4)CC3)ccc21`, for which the Ki was 300 nM in assay [1]; 100 nM in [2]; 9 nM in assay [3]; 500 nM in assay [4]; 139 nM in assay [7]; 2 nM in assay [8]. For the same molecule, the Ratio in assay [5] was determined as 70; in assay [6], 0.006.
Regarding `C[C@@H]1CN(CCCCc2ccc3c(c2)sc(=O)n3C)C[C@H](C)N1`, the Ki in [1] was above 100000 nM; in assay [2] it was above 100000 nM; in [3] it was above 100000 nM; in [4], above 100000 nM; in assay [8], 100 nM. Also, the Ratio in assay [9] was below 0.001.
Regarding `Cn1c(=O)sc2cc(CCCCN3CCC(c4ccccc4)CC3)ccc21`, the inhibitory constant (Ki) amounted to 10 nM in [1], 30 nM in assay [2], 6000 nM in [3] and 3 nM in assay [8]. For the same molecule, the Ratio in [9] was found to be 0.3.
The corresponding values for `Cn1c(=O)sc2cc(CCN3CCN(Cc4ccc(Cl)cc4Cl)CC3)ccc21` are 100 nM, 100 nM, 10 nM, 8 nM and 0.08.
In the case of `Cn1c(=O)sc2cc(CCCCN3CCN(Cc4ccccc4)CC3)ccc21`, the Ki in [1] is 40 nM; in [2], 10000 nM; in assay [3], below 100 nM; in assay [4], 10000 nM; in assay [10], 2 nM; in [7], 37.2 nM. For the same molecule, the Ki in assay [8] is 2 nM.
`Cn1c(=O)sc2cc(CCN3CCC(Cc4ccccc4)CC3)ccc21`: the Ki is 4 nM in assay [1]; above 100 nM in assay [2]; 3 nM in [3]; 100 nM in assay [4]; 5 nM in assay [8]. The Ratio in [9] stood at 1.25.
On to `Cn1c(=O)sc2cc(CCN3CCN(Cc4ccccc4)CC3)ccc21`, for which the Ki is 30 nM in assay [1]; above 10000 nM in assay [2]; 7 nM in assay [3]; 500 nM in assay [4]; 3 nM in [8]. For the same molecule, the Ratio in assay [9] came out at 0.1.
For `Cn1c(=O)sc2cc(CCCCN3CCN(Cc4ccc(Cl)cc4Cl)CC3)ccc21`, the Ki was 200 nM in assay [1]; 100 nM in assay [2]; below 100 nM in [3]; below 10000 nM in assay [4]; 9 nM in [8]. Further, the Ratio in assay [9] was determined as 0.04.
On to `Cn1c(=O)sc2cc(CCCCN3CCC(Cc4ccccc4)CC3)ccc21`, for which the Ki in assay [1] was determined as 30 nM; in assay [2], 100 nM; in [3] it was 9 nM; in assay [8], 5 nM; in assay [11], 200 nM. In addition, the Ratio in assay [9] came to 0.17.
Take `C[C@@H]1CN(CCc2ccc3c(c2)sc(=O)n3C)C[C@H](C)N1`: the Ki is above 10000 nM in assay [1]; above 10000 nM in [2]; 20000 nM in assay [3]; above 10000 nM in assay [4]; 2000 nM in assay [8]. For the same molecule, the Ratio in [9] was below 0.2.
On to `Cn1c(=O)sc2cc(CCN3CCN(Cc4ccc(Cl)c(Cl)c4)CC3)ccc21`, for which the inhibition constant (Ki) in assay [1] worked out at 30 nM; in [2] it was 200 nM; in [3], 40 nM; in assay [4], 1000 nM; in [8] it was 5 nM. In assay [9], the Ratio turned out to be 0.17.
